Results from ChEMBL document CHEMBL1155986, “Discovery of 4H-pyrazolo[1,5-a]pyrimidin-7-ones as potent inhibitors of hepatitis C virus polymerase” (Bioorg Med Chem Lett, 2009).

Legend:
[1] = Inhibition of HCV NS5B deltaC55 polymerase assessed as [3H]GTP incorporation after 50 min by scintillation proximity assay; parameters: species or system Hepacivirus hominis
Method in brief: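 NS5B Δ55 construct (6 nM) with biotinylated oligoG12/polyC template/primer, [3H]-GTP and unlabelled GTP, in 20 mM HEPES pH 7.3, 7.5 mM DTT, 10 mM MgCl2, 60 mM NaCl, BSA and RNasIN. Reactions ran 50 min at room temperature, were stopped with streptavidin SPA beads containing 100 mM EDTA, and were scintillation counted. IC50 came from single experiments over 11 twofold dilutions, accepted only if the positive internal control fell within its SD range.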

[2] = Inhibition of HCV NS5B deltaC21 polymerase assessed as [3H]GTP incorporation after 3 hrs by scintillation proximity assay; parameters: species or system Hepacivirus hominis
Method in brief: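 Scintillation proximity assay with the NS5B Δ21 construct at 50 nM, using a polyC/oligoG template/primer with raised GTP and [3H]-GTP levels. The reaction ran 3 h at room temperature, and labelled GTP incorporation was read by scintillation counting.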

Hepatitis C virus = assay: Antiviral activity against HCV by cell-based replicon assay; type: functional, Hepacivirus hominis

Row | SMILES | IC50 [1] [µM] | IC50 [2] | IC50 ([2]; read-out: IC50) [µM] | Activity (Hepatitis C virus) [µM]
1 | O=C(O)c1cc2[nH]c(-c3ccc(Oc4cccc(C(F)(F)F)c4)cc3)c(C3CCCCC3)c(=O)n2n1 | 0.93 | Not Active |  | 
2 | O=C(O)c1cc2[nH]c(-c3ccc(OCc4ccccc4)cc3)c(CCC3CCCCC3)c(=O)n2n1 | 0.6 |  | 0.17 | 
3 | O=C(N[C@@H](Cc1c[nH]c2ccccc12)C(=O)O)c1cc2[nH]c(-c3cccs3)c(C3CCCCC3)c(=O)n2n1 |  |  | 0.2 | 
4 | C=CCCc1c(-c2ccc(OCc3ccccc3)cc2)[nH]c2cc(C(=O)O)nn2c1=O | 15 |  | 6.7 | 
5 | O=C(O)c1cc2[nH]c(-c3ccc(OCc4ccccc4)cc3)c(CC3CCCCC3)c(=O)n2n1 | 3.8 |  | 0.4 | 
6 | O=C(O)c1cc2[nH]c(-c3ccc(OCc4ccccc4)cc3)c(Cc3ccccc3)c(=O)n2n1 | 8.9 |  | 4.2 | 
7 | O=C(O)c1cc2[nH]c(-c3ccc(OCc4ccccc4)cc3)c(CC3CCCO3)c(=O)n2n1 (stereo not drawn) | > 12.5 |  | 10 | 
8 | COc1cccc(COc2ccc(-c3[nH]c4cc(C(=O)O)nn4c(=O)c3C3CCCCC3)cc2)c1 | 1.2 |  | 1 | 
9 | O=C(O)c1cc2[nH]c(-c3ccc(Oc4cccc(Cl)c4)cc3)c(C3CCCCC3)c(=O)n2n1 | 3.3 | Not Active |  | 
10 | COC(=O)[C@H](Cc1c[nH]c2ccccc12)NC(=O)c1cc2[nH]c(-c3ccco3)c(C3CCCCC3)c(=O)n2n1 |  |  | 0.27 | 
11 | O=C(N[C@@H](Cc1c[nH]c2ccccc12)C(=O)O)c1cc2[nH]c(-c3cccc(F)c3)c(C3CCCCC3)c(=O)n2n1 |  |  | 0.23 | 
12 | O=C(O)c1cc2[nH]c(-c3ccc(OCc4cccc(OC(F)(F)F)c4)cc3)c(C3CCCCC3)c(=O)n2n1 | 2.2 |  | 1.5 | 
13 | CC(C)Cc1c(-c2ccc(OCc3ccccc3)cc2)[nH]c2cc(C(=O)O)nn2c1=O | 15 |  | 9.5 | 
14 | COCCc1c(-c2ccc(OCc3ccccc3)cc2)[nH]c2cc(C(=O)O)nn2c1=O | 13 |  | 3.7 | 
15 | O=C(O)c1cc2[nH]c(-c3ccc(Oc4ccccc4)cc3)c(C3CCCCC3)c(=O)n2n1 | 6.3 | Not Active |  | 
16 | COc1cccc(Oc2ccc(-c3[nH]c4cc(C(=O)O)nn4c(=O)c3C3CCCCC3)cc2)c1 | 0.9 | Not Active |  | 
17 | O=C(O)c1cc2[nH]c(-c3ccc(OCc4ccccc4)cc3)c(C3CCCCC3)c(=O)n2n1 | 1.5 |  | 1 | 
18 | O=C(O)c1cc2[nH]c(-c3ccc(OCc4ccccc4)cc3)c(-c3ccccc3)c(=O)n2n1 | > 50 |  | > 12.5 | 
19 | O=C(O)c1cc2[nH]c(-c3ccc(OCc4ccccc4)cc3)c(CCc3ccccc3)c(=O)n2n1 | 2.2 |  | 1.2 | 
20 | C=CCc1c(-c2ccc(OCc3ccccc3)cc2)[nH]c2cc(C(=O)O)nn2c1=O | > 50 |  | > 12.5 | 
21 | O=C(O)c1cc2[nH]c(-c3ccc(OCc4ccccc4)cc3)c(CC3CCC3)c(=O)n2n1 | 8.8 |  | 2.8 | 
22 | O=C(O)c1cc2[nH]c(-c3ccc(OCc4ccccc4)cc3)c(CCCc3ccccc3)c(=O)n2n1 | 5.9 |  | 2.5 | 
23 | O=C(N[C@@H](Cc1ccc(O)cc1)C(=O)O)c1cc2[nH]c(-c3cccc(F)c3)c(C3CCCCC3)c(=O)n2n1 |  |  | 0.68 | 
24 | CC(C)CCc1c(-c2ccc(OCc3ccccc3)cc2)[nH]c2cc(C(=O)O)nn2c1=O | 5.8 |  | 1.5 | 
25 | O=C(N[C@@H](Cc1c[nH]c2ccccc12)C(=O)O)c1cc2[nH]c(-c3ccoc3)c(C3CCCCC3)c(=O)n2n1 |  |  | 0.06 | 
26 | CC(C)=CCCc1c(-c2ccc(OCc3ccccc3)cc2)[nH]c2cc(C(=O)O)nn2c1=O | 10 |  | 3.5 | 
27 | O=C(O)c1cc2[nH]c(-c3ccc(OCc4cccc(C(F)(F)F)c4)cc3)c(C3CCCCC3)c(=O)n2n1 | 1.8 |  | 0.9 | 

Now from value to molecule, other results behind:

Row | IC50 [1] [µM] | IC50 [2] | IC50 ([2]; read-out: IC50) [µM] | SMILES | Activity (Hepatitis C virus) [µM]
28 |  |  | 0.64 | O=C(N[C@@H](Cc1c[nH]cn1)C(=O)O)c1cc2[nH]c(-c3ccco3)c(C3CCCCC3)c(=O)n2n1 | 
29 |  |  | 0.07 | O=C(N[C@@H](Cc1ccc(O)cc1)C(=O)O)c1cc2[nH]c(-c3ccco3)c(C3CCCCC3)c(=O)n2n1 | 
30 | 3.3 |  | 3.1 | O=C(O)c1cc2[nH]c(-c3ccc(-c4ccccc4)cc3)c(C3CCCCC3)c(=O)n2n1 | 
31 | 2.3 |  | 0.38 | O=C(O)c1cc2[nH]c(-c3cccc(F)c3)c(C3CCCCC3)c(=O)n2n1 | 
32 |  |  | 0.18 | O=C(NS(=O)(=O)Cc1ccccc1)c1cc2[nH]c(-c3ccco3)c(C3CCCCC3)c(=O)n2n1 | 
33 |  |  | 0.3 | O=C(N[C@H](Cc1ccc(O)cc1)C(=O)O)c1cc2[nH]c(-c3ccco3)c(C3CCCCC3)c(=O)n2n1 | 
34 |  |  | 0.05 | O=C(N[C@@H](Cc1c[nH]c2ccccc12)C(=O)O)c1cc2[nH]c(-c3ccco3)c(C3CCCCC3)c(=O)n2n1 | 50
35 | 3.9 | Not Active |  | COc1ccc(-c2[nH]c3cc(C(=O)O)nn3c(=O)c2C2CCCCC2)cc1 | 
36 | 4 |  | 2.6 | O=C(O)c1cc2[nH]c(-c3ccc(Cc4ccccc4)cc3)c(C3CCCCC3)c(=O)n2n1 | 
37 |  |  | 0.2 | O=C(N[C@H](C(=O)O)c1ccc(O)cc1)c1cc2[nH]c(-c3ccco3)c(C3CCCCC3)c(=O)n2n1 | 
38 | 6.4 |  | 1.1 | O=C(O)c1cc2[nH]c(-c3cccs3)c(C3CCCCC3)c(=O)n2n1 | 
39 | 2.8 |  | 0.29 | O=C(O)c1cc2[nH]c(-c3ccco3)c(C3CCCCC3)c(=O)n2n1 | 
